Beta apoptosis: inhibitors of cytokine-induced beta cell apoptosis, primary screen, luminescence | 300,000 tested, 0.8% active | protection from apoptosis, % (no concentration beside the values) | INS-1E cytokine-induced death, ATP luminescence, 48 h; percent of positive-control rescue, neutral wells zero;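 active means Every replicate reaches about 75%, or at least half do and their mean reaches it too, limit read from the data; inconclusive means At least half of replicates reach the limit but their mean does not; inactive means Under half of replicates reach the limit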;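 further: higher means more ATP so stronger rescue from cytokine killing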
CSC inhib: cancer stem cell viability inhibitors, primary screen, luminescence | inhibition, % at 7.5 µM | AID 2717, 2010 | 300,000 tested, 1.1% active | cancer stem cell-like cells viability; in the data active means inhibition above about 75%; inconclusive means no clear call, values can overlap the other calls; tested in HMLE shEcad cells
PolyA inh: polyadenylation inhibitors in yeast reporter cells, primary screen, luminescence, S. cerevisiae. S. cerevisiae SKY197-pL101 polyadenylation reporter, beta-gal luminescence; efflux-impaired pdr1/pdr3 knockout yeast; score 100 = 6 SD above DMSO. activity score, % at 12 µM. 300,000 tested, 0.02% active. AID 1875, 2009;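 active means lowest replicate activity score at least 50, where 100 means six control SD above control mean; inconclusive means lowest score under 50 but half or more replicates reach 50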;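 further: yeast exposed to compound for 9 h at 30 °C; higher score means more reporter readthrough which indicates perturbed polyadenylation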
HIF activator: HIF pathway transcriptional activators, primary screen, cell-based, U2OS HRE-luciferase, luminescence; 300,000 tested, 0.32% active; U2OS HRE-luciferase reporter; normalized: DMSO 0%, desferrioxamine 100%; activation, % at 7.5 µM (by protocol);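 active means mean activation of at least 10% of the iron chelator positive control signal, with at least half of replicates also reaching 10%; inconclusive means mean and replicate majority disagree about reaching 10%; inactive means mean and most replicates under 10%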
Calb FLC: C. albicans growth inhibition with fluconazole, primary screen, CaCi-2 strain, Alamar Blue fluorescence | C. albicans CaCi-2 (fluconazole-resistant clinical isolate) + fluconazole, 48 h | growth inhibition, % (test concentration not listed) | 300,000 tested, 0.57% active;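 active means growth inhibition above about 58% in most replicates, limit read from the data, passing the limit was not always enough; inconclusive means exactly half the replicates above a set limit; inactive means most replicates below a set limit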;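 further: all wells also contain fluconazole at 8 µg/ml as a sub-toxic cotreatment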
T cruzi inh: inhibitors of intracellular T. cruzi growth, primary screen, luminescence, NIH3T3 host cells | T. cruzi beta-gal in NIH3T3, 90 h | inhibition, % (no concentration beside the values) | 300,000 tested, 1.4% active | AID 1885, 2009;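 active means mean inhibition across valid replicates above about 55%, limit read from the data; inconclusive means mean below that limit but half or more replicates reach it; inactive means mean below it, under half of replicates reach it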;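 further: signal also drops with host cell toxicity which is not excluded here; higher percent means less beta-gal luminescence so fewer parasites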
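System – NIH/3T3 host cells with β-galactosidase reporter T. cruzi · Doses – single 50 nL compound addition per well in DMSO · Reagent – 5000 T. cruzi trypomastigotes/well · Medium – Low-serum DMEM with 2% FBS · Timing – ≥90 h infection period, 3 h prior cell attachment · Evaluation – parasite load inhibition, % · Technique – GalScreen luminescence, 60 min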
Of the large screens only hits and unclear results are named; the others gave an inactive call. Shown are actives, neighbours in structure and some others; about 3.1% of the full set was active somewhere.

Cc1ccc(NC(=O)CSc2nnc(-c3ccccn3)n2N)c(Br)c1	none
CC(=O)c1ccc(NC(=S)N2CCN(S(=O)(=O)c3ccc(F)cc3)CC2)cc1	none
COc1ccc2nc3cc(Cl)ccc3c(Nc3cc(C(C)C)c(O)cc3C)c2c1	Beta apoptosis 114, CSC inhib 103
Cc1cccc(OCc2nnc(SCC(=O)N3c4ccccc4CCc4ccccc43)o2)c1	none
Nc1nc2ccccc2n1/N=C/c1cccnc1	none (no result: CSC inhib)
CS(=O)(=O)c1cccc(NC(=O)c2ccc(Cl)c(Cl)c2)c1	T cruzi inh 57.7
Cc1ccc(N/N=C(\Cc2nc3ccccc3[nH]2)c2ccccc2)cc1	CSC inhib 92 (no result: PolyA inh, HIF activator, Calb FLC, T cruzi inh)
Cc1ccccc1CNc1ccc(C(CC(N)=O)NC(=O)c2ccc(Br)cc2)cc1[N+](=O)[O-] (stereo not drawn)	Beta apoptosis 90.5, CSC inhib 110.5
Cc1ccc(S(=O)(=O)Cn2nnnc2C(C(C)C)N2CCN(c3nc4ccccc4s3)CC2)cc1 (stereo not drawn)	T cruzi inh 56
N#C/C(=C(/O)c1ccc2c(c1)OCO2)c1nc2cc(C(F)(F)F)ccc2s1	CSC inhib 79
C/C(=N\Nc1nc(-c2ccccn2)nc2ccccc12)c1ccc(F)cc1	Beta apoptosis 87.5, CSC inhib 82.2
Cc1sc2nc(SCc3ccc(C(=O)O)cc3)n(Cc3ccco3)c(=O)c2c1C	T cruzi inh 61
O=C(C1=NN[C@@H]2C(=O)N(c3cccc(F)c3)C(=O)[C@H]12)C(c1ccccc1)c1ccccc1	none
Cc1cc2c(c(=O)n1Cc1ccc3c(c1)OCO3)C(c1cccnc1)C(C#N)=C(N)O2 (stereo not drawn)	T cruzi inh 61
Cn1ncc2c(O/N=C(\N)c3ccc(C(C)(C)C)cc3)ncnc21	Beta apoptosis 110, CSC inhib 108, T cruzi inh 64
O=C(CCS(=O)(=O)c1ccccc1)Nc1cccc2c1C(=O)NC2=O	none
COc1ccc(F)cc1C(=O)C1CCCN(C(=O)c2cccc(N(C)C)c2)C1 (stereo not drawn)	none
O=C(NCCN1CCCC1)C(c1ccccc1)c1ccccc1	none (no result: Beta apoptosis)
Cc1cc(C)n2nc(SCc3nnc(SCc4ccccc4C)s3)nc2n1	Beta apoptosis 103
OCCCCNCc1ccc(OCc2ccc(Cl)cc2Cl)cc1	CSC inhib 91.4, T cruzi inh 60.0
Cc1ccc([N+](=O)[O-])cc1NC(=O)C1CCCC1	Calb FLC 96 (no result: Beta apoptosis)
Cc1cc(C)nc(-n2nc(C)c(Sc3ccc(F)cc3)c2N)n1	T cruzi inh 58.1
Cn1cc([N+](=O)[O-])c(C(=O)Nc2nc(-c3ccc(Cl)cc3)cs2)n1	CSC inhib 103.0 (no result: Beta apoptosis)
CCOC(=O)c1sc(NC(=O)c2ccc(Cl)s2)cc1C	none (no result: Beta apoptosis, HIF activator)
Cc1cccc(NC(=S)NNC(=O)c2csc(C(C)C)c2)c1	Calb FLC 92.1
COc1cc2c(cc1NC(=O)c1cccc([N+](=O)[O-])c1C)oc1ccccc12	CSC inhib 101.7
CCCCCCCCCCCCN1[C@@H](CC(=O)OC)c2cc(F)ccc2S1(=O)=O	none
CC(=O)c1ccc(N2CCN(C(=O)c3cccs3)CC2)c(F)c1	none
Cc1ccc(-c2nc3ccccc3c(=O)n2O)cc1	none
COc1ccc(NC(=O)Nc2cc3oc4ccccc4c3cc2OC)cc1	none
Cc1cc(C(=O)Nn2c(-c3ccc(Br)cc3)nc3ccccc3c2=O)ccc1[N+](=O)[O-]	none
Cc1ccccc1OCC(O)CN1CCN(C)CC1 (stereo not drawn)	T cruzi inh 63
O=c1c2cc(Br)ccc2nc(-c2ccccc2)n1O	Calb FLC 100.2
C/C(=N/NC(N)=S)c1ccc(Br)s1	T cruzi inh 61
CCCOc1ccc(/C=N/NC(=S)Nc2ccccc2[N+](=O)[O-])c(O)c1	Beta apoptosis 107.6, CSC inhib 88.5
N#CCC(=O)N/N=C/c1cc(-c2ccccc2)n(-c2ccc(Cl)cc2)c1-c1ccccc1	Beta apoptosis 108.8, T cruzi inh 59.6
C[C@H](NC(=O)c1ccc(Cl)c(S(=O)(=O)N2CCOCC2)c1)c1nc2ccccc2[nH]1	none (no result: PolyA inh, HIF activator, Calb FLC, T cruzi inh)
CC(OC(=O)Cc1c[nH]c2ccccc12)C(=O)Nc1ccccc1F (stereo not drawn)	none
Cc1ccc(NC(=S)N/N=C/c2ccc(Cl)c([N+](=O)[O-])c2)cc1	none
COC(=O)c1c(C(=O)OC)c(-c2ccc(Cl)c(Cl)c2)n2c1CCC2	Calb FLC 111
COC(=O)c1c(NC(=O)CSc2ccccc2N)sc(C)c1C	none
Cc1ccc(NC(=O)CCC(=O)c2cccs2)c(O)c1	none
Cc1[nH]n(-c2ccc(Br)cc2)c(=O)c1/C=N/NC(=O)c1ccccc1	Beta apoptosis 104, CSC inhib 80
COc1ccc(-c2cc(C(F)(F)F)nc(S(=O)(=O)CCCC(=O)Nc3cc(C)on3)n2)cc1OC	HIF activator 11.6 (no result: Beta apoptosis, CSC inhib)
O=C(c1ccccc1)N1CCN(Cc2c[nH]c3ccccc23)CC1	none
FC(F)Oc1ccc(NC(=S)Nc2ccc3cn[nH]c3c2)cc1	HIF activator 9.8
O=C(O)C1C(c2ccccc2)C(C(=O)Oc2ccccc2)C1c1ccccc1 (stereo not drawn)	none (no result: Beta apoptosis)
CCOc1cc(C(N)=O)cc(Cl)c1OCc1ccccc1	Calb FLC 111.6
CC(=O)Nc1nc(-c2ccc3ccccc3c2)cs1	none
COc1cc2c(cc1NC(=O)Nc1ccc(F)cc1)oc1ccccc12	T cruzi inh 60.0
Cc1ccc(N2CC(O)(c3cccs3)[N+]3=C2CCCC3)cc1 (stereo not drawn)	none
CCN(CC)S(=O)(=O)c1ccc(C)c(C)c1	none
COc1cccc(CN(C)C(=O)c2ccc(OCC(=O)Nc3cccc(C(F)(F)F)c3)c(OC)c2)c1	none
Cc1cc(C(=O)O)oc(=O)c1	HIF activator 219
COC(=O)N/N=C/c1cc(Br)ccc1O	none
Clc1ccc(COc2cccc(CNCc3ccncc3)c2)cc1	Calb FLC inconclusive, T cruzi inh 70
CCn1c2ccccc2c2cc(CN3CCN(Cc4cc(OC)ccc4O)CC3)ccc21	T cruzi inh 71.9 (no result: CSC inhib)
NC(=O)c1c(/N=C/c2cccs2)sc2c1CCCC2	none

Assay outcomes: PubChem, Broad Institute
